Data published in ChEMBL document CHEMBL1926565, “Synthesis, antiproliferative activities and telomerase inhibition evaluation of novel asymmetrical 1,2-disubstituted amidoanthraquinone derivatives” (Eur J Med Chem, 2012).

Columns and labels:
OVCAR-8 = assay: Cytotoxicity against human OVCAR8 cells assessed as cellular growth at 10 uM; format: functional
Method in brief: (§1)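 Single-dose screen run by the NCI across its 60-human-tumour-cell-line panel; growth recorded for each cell line.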

SN12C = assay: Cytotoxicity against human SN12C cells assessed as cellular growth at 10 uM; format: functional
UO-31 = assay: Cytotoxicity against human UO31 cells assessed as cellular growth at 10 uM; format: functional
DU-145 = assay: Cytotoxicity against human DU145 cells assessed as cellular growth at 10 uM; format: functional; method in brief: as §1
T47D [1] = assay: Cytotoxicity against human T47D cells assessed as cellular growth at 10 uM; format: functional
SR = assay: Anticancer activity against human SR cells; format: functional
Method in brief: (§2)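 NCI 60-human-tumour-cell-line panel. Selected analogues were first run at one dose, then some were carried into multi-dose testing. GI50 (50% growth inhibition), TGI (total growth inhibition) and LC50 (50% cell kill) were read as values interpolated where the dose–response curves cross these levels.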

K562 = assay: Anticancer activity against human K562 cells; format: functional; method in brief: as §2
PC-3 [2] = assay: Cytotoxicity against human PC3 cells after 48 hrs by SRB assay; format: functional, cell-based; settings: PC-3, 48 h
Method in brief: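 PC-3 cells grown in RPMI1640 with 10% FBS at 37 °C, 5% CO₂. Seeded in medium with 5% FBS; after 24 h, one plate fixed with 10% TCA as T₀. Compound or 0.1% DMSO vehicle added for 48 h, then TCA fixation and 0.4% SRB in 1% acetic acid. Dye solubilized in 10 mM Trizma base, absorbance read at 515 nm. IC50 is the concentration giving 50% reduction of the protein gain in controls.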

RPMI-8226 = assay: Anticancer activity against human RPMI8226 cells; format: functional; method in brief: as §2
NCI-H23 = assay: Anticancer activity against human NCI-H23 cells; format: functional; method in brief: as §2
NCI-H322M = assay: Anticancer activity against human NCI-H322M cells; format: functional; method in brief: as §2
NCI-H522 = assay: Anticancer activity against human NCI-H522 cells; format: functional; method in brief: as §2
COLO 205 = assay: Anticancer activity against human COLO205 cells; format: functional; method in brief: as §2
HCT-15 [3] = assay: Anticancer activity against human HCT15 cells; format: functional; method in brief: as §2
HT-29 [4] = assay: Anticancer activity against human HT-29 cells; format: functional; method in brief: as §2
SF-268 [5] = assay: Anticancer activity against human SF268 cells; format: functional; method in brief: as §2
SF-295 = assay: Anticancer activity against human SF295 cells; format: functional; method in brief: as §2
LOX IMVI = assay: Anticancer activity against human LOXIMVI cells; format: functional; method in brief: as §2
Malme-3M [6] = assay: Anticancer activity against human MALME-3M cells; format: functional; settings: read-out: LC50 (the source's name)
Method in brief: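 Tested by the NCI in its 60-human-tumour-cell-line panel. Dose-response curves were run, and GI₅₀ (50% growth inhibition), TGI (total growth inhibition) and LC₅₀ (50% cell killing) were read as interpolated concentrations where the curves cross those levels.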

M14 = assay: Anticancer activity against human M14 cells; format: functional; method in brief: as §2
SK-MEL-2 = assay: Anticancer activity against human SK-MEL-2 cells; format: functional; method in brief: as §2
SK-MEL-28 = assay: Anticancer activity against human SK-MEL-28 cells; format: functional; method in brief: as §2
SK-MEL-5 = assay: Anticancer activity against human SK-MEL-5 cells; format: functional; method in brief: as §2
UACC-257 = assay: Anticancer activity against human UACC257 cells; format: functional
OVCAR-3 = assay: Anticancer activity against human OVCAR3 cells; format: functional; method in brief: as §2
OVCAR-4 = assay: Anticancer activity against human OVCAR4 cells; format: functional; method in brief: as §2
OVCAR-5 = assay: Anticancer activity against human OVCAR5 cells; format: functional; method in brief: as §2
SK-OV-3 = assay: Anticancer activity against human SKOV3 cells; format: functional; method in brief: as §2
786-0 = assay: Anticancer activity against human 786-0 cells; format: functional; method in brief: as §2
A498 = assay: Anticancer activity against human A498 cells; format: functional; method in brief: as §2
TK-10 = assay: Anticancer activity against human TK10 cells; format: functional
CAKI-1 = assay: Anticancer activity against human Caki1 cells; format: functional; method in brief: as §2
RXF 393 = assay: Anticancer activity against human RXF393 cells; format: functional; method in brief: as §2
PC-3 [7] = assay: Anticancer activity against human PC3 cells; format: functional; method in brief: as §2
MCF7 = assay: Anticancer activity against human MCF7 cells; format: functional; method in brief: as §2
T47D [8] = assay: Anticancer activity against human T47D cells; format: functional
NCI-H460 = assay: Cytotoxicity against human NCI-H460 cells assessed as cellular growth at 10 uM; format: functional; method in brief: as §1
HCT-116 = assay: Cytotoxicity against human HCT116 cells assessed as cellular growth at 10 uM; format: functional; method in brief: as §1
HCT-15 [9] = assay: Cytotoxicity against human HCT15 cells assessed as cellular growth at 10 uM; format: functional; method in brief: as §1
HT-29 [10] = assay: Cytotoxicity against human HT-29 cells assessed as cellular growth at 10 uM; format: functional; method in brief: as §1
SF-268 [11] = assay: Cytotoxicity against human SF268 cells assessed as cellular growth at 10 uM; format: functional; method in brief: as §1
U-251 = assay: Cytotoxicity against human U251 cells assessed as cellular growth at 10 uM; format: functional
Malme-3M [12] = assay: Cytotoxicity against human MALME-3M cells assessed as cellular growth at 10 uM; format: functional; method in brief: as §1
MDA-MB-435 = assay: Cytotoxicity against human MDA-MB-435 cells assessed as cellular growth at 10 uM; format: functional; method in brief: as §1
[13] = Growth of human H1299 cells at 100 uM 48 hrs by MTT assay; settings: NCI-H1299, 48 h
[14] = read-out: LC50 (the source's name)

SMILES: Cc1ccc(C(=O)Nc2c(NC(=O)CN3CCN(C)CC3)ccc3c2C(=O)c2ccccc2C3=O)cc1
- Activity (OVCAR-8): 46.43%
- Activity (SN12C): 63.31%
- Activity (UO-31): 70.66%
- Activity (DU-145): 82.12%
- Activity (T47D [1]): 52.62%
- LC50 (SR): > 100 µM
- TGI (SR): 4.65 µM
- GI50 (K562): 2.09 µM
- IC50 (PC-3 [2]): 3.46 µM
- GI50 (RPMI-8226): 3.25 µM
- LC50 (50% cell kill) (RPMI-8226): > 100 µM
- TGI (RPMI-8226): > 100 µM
- GI50 (NCI-H23): > 100 µM
- LC50 (50% cell kill) (NCI-H23): > 100 µM
- TGI (NCI-H23): > 100 µM
- GI50 (NCI-H322M): > 100 µM
- LC50 (50% cell kill) (NCI-H322M): > 100 µM
- TGI (NCI-H322M): > 100 µM
- TGI (NCI-H522): > 100 µM
- CC50 (NCI-H522; [14]): > 100 µM
- GI50 (COLO 205): 2.22 µM
- LC50 (COLO 205): > 100 µM
- TGI (COLO 205): 4.08 µM
- GI50 (HCT-15 [3]): 3.36 µM
- LC50 (HCT-15 [3]): > 100 µM
- TGI (HCT-15 [3]): > 100 µM
- GI50 (HT-29 [4]): 3.09 µM
- TGI (HT-29 [4]): > 100 µM
- CC50 (HT-29 [4]; [14]): > 100 µM
- TGI (SF-268 [5]): > 100 µM
- CC50 (SF-268 [5]; [14]): > 100 µM
- GI50 (SF-295): > 100 µM
- TGI (SF-295): > 100 µM
- CC50 (SF-295; [14]): > 100 µM
- TGI (LOX IMVI): > 100 µM
- CC50 (LOX IMVI; [14]): > 100 µM
- CC50 (Malme-3M [6]): > 100 µM
- GI50 (M14): 2.22 µM
- TGI (M14): 4.65 µM
- GI50 (SK-MEL-2): > 100 µM
- TGI (SK-MEL-2): > 100 µM
- CC50 (SK-MEL-2; [14]): > 100 µM
- GI50 (SK-MEL-28): 1.87 µM
- GI50 (SK-MEL-5): 1.94 µM
- CC50 (SK-MEL-5; [14]): > 100 µM
- GI50 (UACC-257): 2.23 µM
- TGI (UACC-257): 5.81 µM
- CC50 (UACC-257; [14]): > 100 µM
- GI50 (OVCAR-3): 2.43 µM
- CC50 (OVCAR-3; [14]): > 100 µM
- TGI (OVCAR-4): > 100 µM
- CC50 (OVCAR-4; [14]): > 100 µM
- GI50 (OVCAR-5): > 100 µM
- TGI (OVCAR-5): > 100 µM
- CC50 (OVCAR-5; [14]): > 100 µM
- GI50 (SK-OV-3): > 100 µM
- TGI (SK-OV-3): > 100 µM
- CC50 (SK-OV-3; [14]): > 100 µM
- GI50 (786-0): 5.61 µM
- TGI (786-0): > 100 µM
- CC50 (786-0; [14]): > 100 µM
- GI50 (A498): > 100 µM
- TGI (A498): > 100 µM
- CC50 (A498; [14]): > 100 µM
- GI50 (TK-10): > 100 µM
- TGI (TK-10): > 100 µM
- CC50 (TK-10; [14]): > 100 µM
- TGI (CAKI-1): > 100 µM
- CC50 (CAKI-1; [14]): > 100 µM
- TGI (RXF 393): > 100 µM
- CC50 (RXF 393; [14]): > 100 µM
- TGI (PC-3 [7]): > 100 µM
- CC50 (PC-3 [7]; [14]): > 100 µM
- GI50 (MCF7): 3.13 µM
- TGI (MCF7): > 100 µM
- CC50 (MCF7; [14]): > 100 µM
- GI50 (T47D [8]): 2.62 µM
- CC50 (T47D [8]; [14]): > 100 µM
- Activity (NCI-H460): 37.47%
- Activity (HCT-116): 8.37%
- Activity (HCT-15 [9]): 27.47%
- Activity (HT-29 [10]): 3.69%
- Activity (SF-268 [11]): 59.11%
- Activity (U-251): 22.38%
- Activity (Malme-3M [12]): 10.84%
- Activity (MDA-MB-435): 11.15%
- growth, % of control at 100 µM [13]: 3%
